Source: BindingDB's records for doi:10.1016/j.ejmech.2011.01.016 (National Institute of Pharmaceutical Education and Research, 2011)

Biological target: Reverse transcriptase (Human immunodeficiency virus 1, UniProt Q9WKE8)
Experiment: Inhibition of Human immunodeficiency virus 1 NL4.3 reverse transcriptase activity
How it was run: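 Colorimetric HIV-1 reverse transcriptase inhibition assay run with a commercial RT assay kit per the manufacturer's protocol; nevirapine positive control; IC50 determined.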

`COc1cc2c(cc1O)-c1cc3ccc(OC)c(OC)c3c[n+]1CC2` [2-hydroxy-3,9,10-trimethoxy-5,6-dihydroisoquino[3,2-a]isoquinolinium] and `COc1cc2c(cc1O)CC[n+]1cc3c(OC)c(OC)ccc3cc1-2` [jatrorrhizine] are within 1.5-fold of each other in IC50: 171 µM for the first, 209 µM for the second.

`COc1ccc2cc3[n+](cc2c1OC)CCc1cc2c(cc1-3)OCO2` [Berberinechloride] was tested, and the IC50 was 297 µM.
